According to ChEMBL document CHEMBL5058577, “EUbOPEN Chemogenomics Library 2 (Multiplex)” (2022):

System: HEK-293T
Assay: Multiplex assay against HEK293T
Format: toxicity, cell-based
Details: human
Outline: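 Four dyes were applied at seeding to live cells: Hoechst33342, BioTracker Green Microtubule Cytoskeleton Dye, MitoTracker Red and Annexin V Alexa Fluor 680. Imaging after compound addition used a CQ1 microscope at 37°C and 5% CO2. CellPathfinder machine-learning gating then sorted cells into Hoechst high-intensity objects or normal cells, normal cells into healthy, pyknosed or fragmented nuclei, and pyknosed cells into mitotic or apoptotic, with tubulin, mitochondrial-mass and membrane-permeability phenotypes given as per cents of healthy-nucleus cells.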

[1] = 12 h, 1 µM, compound concentration 1 uM, replicate 1
[2] = 12 h, 1 µM, compound concentration 1 uM, replicate 2
[3] = 12 h, 10 µM, compound concentration 10 uM, replicate 1
[4] = 12 h, 10 µM, compound concentration 10 uM, replicate 2
[5] = 24 h, 1 µM, compound concentration 1 uM, replicate 1
[6] = 24 h, 1 µM, compound concentration 1 uM, replicate 2
[7] = 24 h, 10 µM, compound concentration 10 uM, replicate 1
[8] = 24 h, 10 µM, compound concentration 10 uM, replicate 2
[9] = 48 h, 1 µM, compound concentration 1 uM, replicate 1
[10] = 48 h, 1 µM, compound concentration 1 uM, replicate 2
[11] = 48 h, 10 µM, compound concentration 10 uM, replicate 1
[12] = 48 h, 10 µM, compound concentration 10 uM, replicate 2

## NCCc1cn(S(=O)(=O)c2c(Cl)nc3sccn23)c2ccccc12.O=C(O)C(=O)O
[1]
  Population Apoptotic (%): 37%
  Population Fragmented Nuclei (%): 5%
  Population Healthy Nuclei (%): 83%
  Population Hoechst High Intensity Objects (%): 7%
  Population Membrane Permeable-Phenotype (%): 0%
  Population Mitochondria Different-Phenotype (%): 53%
  Population Mitotic Cells (%): 62%
  Population Normal (%): 92%
  Population Pyknosed Nuclei (%): 11%
  Population Tubulin-Different-Phenotype (%): 40%
  Total Cell Count: 446
[2]
  Population Apoptotic (%): 52%
  Population Fragmented Nuclei (%): 8%
  Population Healthy Nuclei (%): 78%
  Population Hoechst High Intensity Objects (%): 8%
  Population Mitochondria Different-Phenotype (%): 66%
  Population Mitotic Cells (%): 47%
  Population Normal (%): 91%
  Population Pyknosed Nuclei (%): 13%
  Population Tubulin-Different-Phenotype (%): 34%
  Total Cell Count: 316
[3]
  Population Apoptotic (%): 63%
  Population Fragmented Nuclei (%): 8%
  Population Healthy Nuclei (%): 49%
  Population Hoechst High Intensity Objects (%): 22%
  Population Membrane Permeable-Phenotype (%): 0%
  Population Mitochondria Different-Phenotype (%): 96%
  Population Mitotic Cells (%): 36%
  Population Normal (%): 77%
  Population Pyknosed Nuclei (%): 42%
  Population Tubulin-Different-Phenotype (%): 88%
  Total Cell Count: 292
[4]
  Population Apoptotic (%): 64%
  Population Healthy Nuclei (%): 67%
  Population Hoechst High Intensity Objects (%): 25%
  Population Mitochondria Different-Phenotype (%): 97%
  Population Mitotic Cells (%): 35%
  Population Normal (%): 74%
  Population Pyknosed Nuclei (%): 23%
  Population Tubulin-Different-Phenotype (%): 82%
  Total Cell Count: 209
[5]
  Population Apoptotic (%): 33%
  Population Fragmented Nuclei (%): 9%
  Population Healthy Nuclei (%): 79%
  Population Hoechst High Intensity Objects (%): 6%
  Population Membrane Permeable-Phenotype (%): 1%
  Population Mitochondria Different-Phenotype (%): 28%
  Population Mitotic Cells (%): 66%
  Population Normal (%): 93%
  Population Pyknosed Nuclei (%): 11%
  Population Tubulin-Different-Phenotype (%): 26%
  Total Cell Count: 585
[6]
  Population Apoptotic (%): 41%
  Population Fragmented Nuclei (%): 12%
  Population Healthy Nuclei (%): 78%
  Population Hoechst High Intensity Objects (%): 4%
  Population Mitochondria Different-Phenotype (%): 46%
  Population Mitotic Cells (%): 58%
  Population Normal (%): 95%
  Population Pyknosed Nuclei (%): 8%
  Population Tubulin-Different-Phenotype (%): 19%
  Total Cell Count: 438
[7]
  Population Apoptotic (%): 74%
  Population Fragmented Nuclei (%): 14%
  Population Healthy Nuclei (%): 37%
  Population Hoechst High Intensity Objects (%): 34%
  Population Membrane Permeable-Phenotype (%): 2%
  Population Mitochondria Different-Phenotype (%): 83%
  Population Mitotic Cells (%): 25%
  Population Normal (%): 65%
  Population Pyknosed Nuclei (%): 48%
  Population Tubulin-Different-Phenotype (%): 44%
  Total Cell Count: 310
[8]
  Population Apoptotic (%): 75%
  Population Healthy Nuclei (%): 62%
  Population Mitochondria Different-Phenotype (%): 95%
  Population Mitotic Cells (%): 24%
  Population Pyknosed Nuclei (%): 22%
  Population Tubulin-Different-Phenotype (%): 76%
  Total Cell Count: 195
[9]
  Population Apoptotic (%): 23%
  Population Fragmented Nuclei (%): 16%
  Population Healthy Nuclei (%): 77%
  Population Hoechst High Intensity Objects (%): 3%
  Population Membrane Permeable-Phenotype (%): 0%
  Population Mitochondria Different-Phenotype (%): 22%
  Population Mitotic Cells (%): 76%
  Population Normal (%): 96%
  Population Pyknosed Nuclei (%): 6%
  Population Tubulin-Different-Phenotype (%): 19%
  Total Cell Count: 972
[10]
  Population Apoptotic (%): 47%
  Population Fragmented Nuclei (%): 12%
  Population Healthy Nuclei (%): 82%
  Population Hoechst High Intensity Objects (%): 5%
  Population Membrane Permeable-Phenotype (%): 1%
  Population Mitochondria Different-Phenotype (%): 23%
  Population Mitotic Cells (%): 52%
  Population Normal (%): 94%
  Population Pyknosed Nuclei (%): 5%
  Population Tubulin-Different-Phenotype (%): 14%
  Total Cell Count: 678
[11]
  Population Apoptotic (%): 53%
  Population Fragmented Nuclei (%): 27%
  Population Healthy Nuclei (%): 24%
  Population Hoechst High Intensity Objects (%): 62%
  Population Membrane Permeable-Phenotype (%): 11%
  Population Mitochondria Different-Phenotype (%): 74%
  Population Mitotic Cells (%): 46%
  Population Normal (%): 37%
  Population Pyknosed Nuclei (%): 47%
  Population Tubulin-Different-Phenotype (%): 55%
  Total Cell Count: 294
[12]
  Population Apoptotic (%): 78%
  Population Fragmented Nuclei (%): 19%
  Population Healthy Nuclei (%): 47%
  Population Hoechst High Intensity Objects (%): 47%
  Population Membrane Permeable-Phenotype (%): 1%
  Population Mitochondria Different-Phenotype (%): 75%
  Population Mitotic Cells (%): 21%
  Population Normal (%): 52%
  Population Pyknosed Nuclei (%): 33%
  Population Tubulin-Different-Phenotype (%): 52%
  Total Cell Count: 212
